# Bioassay records deposited in PubChem BioAssay by several laboratories.
# The list is not random: actives were taken first. Their share in the collection is about 2%.
# ATG4B inhibitor: ATG4B protease inhibitors, primary screen, biochemical, fluorescence, uHTS; Cysteine protease ATG4B (Homo sapiens), Q9Y4P1; inhibition, % at 8.33 µM; AID 504462, 2011; 340,000 compounds, 0.51% hits; ATG4B cleavage of LC3-PLA2, NBD-HPC fluorescence, 1 h; in the data active = inhibition above about 40%
# Target sequence (Q9Y4P1 whole entry, looked up): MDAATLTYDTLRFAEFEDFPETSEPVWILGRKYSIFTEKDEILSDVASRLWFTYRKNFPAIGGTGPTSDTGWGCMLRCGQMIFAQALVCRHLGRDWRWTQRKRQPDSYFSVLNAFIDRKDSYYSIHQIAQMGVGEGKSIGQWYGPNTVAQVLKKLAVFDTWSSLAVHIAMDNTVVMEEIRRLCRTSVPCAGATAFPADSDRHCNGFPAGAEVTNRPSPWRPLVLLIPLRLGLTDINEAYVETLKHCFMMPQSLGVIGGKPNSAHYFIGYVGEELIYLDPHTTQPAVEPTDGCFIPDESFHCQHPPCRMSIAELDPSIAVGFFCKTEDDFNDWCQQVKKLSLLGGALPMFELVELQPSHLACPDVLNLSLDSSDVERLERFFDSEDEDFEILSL
# beta cell repl: inducers of MIN6 beta-cell proliferation, primary screen, ATP luminescence, uHTS; MIN6 cells proliferation, ATPlite luminescence, 48 h; cells starved in 0.2% serum; 100% = growth in 10% serum; proliferation, % at 10 µM; 330,000 compounds, 0.29% hits;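 active = compounds whose signal lies at least 3.5 SD above the mean of all wells on their plate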;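 note: 0% = DMSO-treated cells in low-serum medium and 100% = 10% serum control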
# IMP-1 inh-1: IMP-1 metallo-beta-lactamase inhibitors, primary screen, biochemical, epi-absorbance readout, Pseudomonas aeruginosa enzyme; metallo-beta-lactamase IMP-1 (Pseudomonas aeruginosa); purified IMP-1, nitrocefin hydrolysis, epi-absorbance fluorescence; inhibition, % at 5.6 µM; 290,000 compounds, 0.45% hits; AID 1556, 2009;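 active = inhibition above the mean plus 3 SD of all compounds in the same screening run, cut at about 4.5% in these data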;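 note: 0% = IMP-1 with DMSO and 100% = DMSO wells lacking enzyme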
#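 Material – recombinant IMP-1 enzyme, purified · Amount – IMP-1 0.2 nM before substrate addition · Medium – HEPES buffer pH 7.1 with ZnSO4 and Brij 35 · Timing – 25 °C, 15 min preincubation, 25 min reaction · Measured by – plate fluorescence quenching by hydrolysis product, ex 480/em 530 nm · Read-out – percent enzyme inhibition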
# VIM-2 inhibitor: VIM-2 metallo-beta-lactamase inhibitors, primary screen, biochemical, epi-absorbance readout, Pseudomonas aeruginosa enzyme; purified VIM-2, nitrocefin hydrolysis, epi-absorbance fluorescence; inhibition, % at 5.6 µM; 290,000 compounds, 0.89% hits;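 active = inhibition above the mean of all tested compounds plus 3 SD, cutoff set per screening run, cut at about 7.5% in these data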;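 note: red hydrolysis product quenches plate fluorescence so inhibitors raise well fluorescence; 0% = enzyme with DMSO and 100% = DMSO without enzyme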
# PvdQ inh: P. aeruginosa PvdQ acylase inhibitors, primary screen, biochemical, fluorescence, plate reader and imaging, single point | AID 488965, 2010 | 340,000 compounds, 0.063% hits | purified PvdQ acylase | inhibition, % at 10 µM | PvdQ acylase [Pseudomonas aeruginosa LESB58]; in the data active = inhibition above about 30%, passing the limit was not always enough;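 note: 0% = vehicle neutral wells and 100% = reference inhibitor wells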
# HKDC1 inhibitor: HKDC1 hexokinase inhibitors, primary screen, biochemical, fluorescence, uHTS | recombinant HKDC1, G6PDH/diaphorase resazurin coupled fluorescence | inhibition, % at 20 µM | 340,000 compounds, 0.16% hits | AID 493160, 2011;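 active = inhibition above about 35% when tested at 20 µM, limit read from the data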;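 note: plate controls were DMSO wells with enzyme for no effect and DMSO wells lacking enzyme for full effect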
#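 System: Recombinant HKDC1 hexokinase | Amount: HKDC1 at 5 µg/mL | Reagent: Glucose with 1 mM ATP | Doses: Single 20 µM dose | Incubation: Reaction time 90 min, room temperature, protected from light | Signal: Coupled resazurin fluorescence, excitation 525 nm, emission 613 nm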
# IMP-1 inh-2: IMP-1 metallo-beta-lactamase inhibitors, confirmation, selectivity assay for selective VIM-2 inhibitor project, biochemical, epi-absorbance readout, triplicate. AID 1856, 2009. 1,300 tested, under 10 active. purified IMP-1, nitrocefin hydrolysis, epi-absorbance fluorescence. shares compounds with VIM-2 inhibitor. inhibition, % at 5.6 µM; call rule not given here;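 note: 0% = enzyme with vehicle and 100% = vehicle without enzyme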
# VIM-2 FRET inh: VIM-2 inhibitors in FRET format, confirmation, artefact control for selective VIM-2 inhibitor project, biochemical, epi-absorbance artifact exclusion | shares compounds with VIM-2 inhibitor | purified VIM-2, CCF2 FRET substrate hydrolysis | inhibition, % at 5.6 µM | 1,300 compounds, 23% hits;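 active = inhibition above the mean of all tested compounds plus 3 SD, cut at about 19% in these data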;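 note: 0% = VIM-2 plus DMSO and 100% = no enzyme wells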
# TEM-1 inh: TEM-1 serine beta-lactamase inhibitors, counter-screen for VIM-2 inhibitor project, biochemical, epi-absorbance, HTS. Purified TEM-1, nitrocefin hydrolysis, epi-absorbance fluorescence. shares compounds with VIM-2 inhibitor. AID 1866, 2009. 1,300 compounds, 3% hits. inhibition, % at 5.6 µM;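 active = inhibition above that campaign's mean inhibition plus 3 SD, cut at about 0.46% in these data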;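 note: 0% = TEM-1 with DMSO and 100% = TEM-1 with 100 µM potassium clavulanate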
# Target sequence (P62593 whole entry, looked up): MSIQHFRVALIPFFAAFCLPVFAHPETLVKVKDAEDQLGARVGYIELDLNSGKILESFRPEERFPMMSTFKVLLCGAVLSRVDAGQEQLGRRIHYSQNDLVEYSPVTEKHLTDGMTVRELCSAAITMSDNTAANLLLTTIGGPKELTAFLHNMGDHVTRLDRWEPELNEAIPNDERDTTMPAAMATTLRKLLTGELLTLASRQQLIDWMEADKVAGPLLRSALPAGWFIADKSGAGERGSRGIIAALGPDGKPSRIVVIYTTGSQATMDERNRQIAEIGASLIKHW
# VIM-2 inh conf: VIM-2 metallo-beta-lactamase inhibitors, confirmation, biochemical, epi-absorbance, hits shared with IMP-1 screen; shares compounds with VIM-2 inhibitor; purified VIM-2, nitrocefin hydrolysis; inhibition, % at 5.6 µM; 1,300 compounds, 96% hits;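 active = inhibition of the VIM-2 beta-lactamase enzyme above about 11% from the earlier first-round screen, limit read from the data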;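 note: 0% = VIM-2 with DMSO and 100% = buffer wells without enzyme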
# Starred values were filed as active, the others as inactive; . = no result given.
SMILES,ATG4B inhibitor,beta cell repl,IMP-1 inh-1,VIM-2 inhibitor,PvdQ inh,HKDC1 inhibitor,IMP-1 inh-2,VIM-2 FRET inh,TEM-1 inh,VIM-2 inh conf
CCN1CCN(CCCNC(=O)CCCn2nc(C)c3sc4ccccc4c3c2=O)CC1,4.7,-1.1,-0.9,13.2*,-8.8,-6.1,-3.6,4.2,-6.1,16.0*
C=CCOc1ccc(-c2nc3c(c(=O)[nH]c(=O)n3CCCC)n2C)cc1Br,-14.4,0.2,-3.5,-1.8,-2.3,-5.7,.,.,.,.
Cn1c(=O)[nH]c(=O)c2c1nc(NCCCn1ccnc1)n2CCOc1ccccc1,4.5,-0.2,0.3,20.6*,-3.1,-6.8,-3.0,-5.0,-5.5,33.4*
O=C(NC(=S)Nc1ccccc1N1CCCC1)c1cccc(F)c1,3.8,-2.7,-2.2,13.5*,-6.2,-2.0,-4.1,18.9*,-9.2,5.8
Cc1cc(C)c2c(n1)nn1c(NCCCN(C)C)cc(C)nc21,5.7,-0.1,-2.4,19.2*,-21.2,4.0,-3.9,-3.0,-6.9,30.8*
CCC(C)(C)NC(=O)C(c1sccc1C)N(Cc1ccco1)C(=O)c1csnn1 (stereo not drawn),0.9,0.0,-1.9,-0.6,-16.9,-2.8,.,.,.,.
CCCCN(CC)CCCNC(=O)C1CCN(c2ncnc3c2sc2cccc(F)c23)CC1,0.2,-4.5,0.8,29.9*,-9.0,-2.9,0.3,3.8,-5.7,37.8*
COc1cccc2c1cc1c(=O)n(CC(=O)NCCCc3ccccc3)nc(C)n12,3.1,4.1,-3.6,-2.7,-7.7,1.0,.,.,.,.
COc1ccc(CCNC(=O)c2cc(-c3ccccc3)c(N3CCOCC3)s2)c(OC)c1OC,0.9,-4.4,-4.5,-4.0,-6.1,0.9,.,.,.,.
COc1ccc2c(c1)[nH]c1c(=O)n(CCCn3ccnc3)cnc12,-6.5,0.0,-3.8,13.6*,-13.7,-7.3,-3.2,-8.8,-4.6,38.3*
CCOC(=O)C1(CC2CCCCO2)CCN(S(=O)(=O)c2c(C)nn(C)c2C)CC1 (stereo not drawn),-0.3,-2.4,-3.9,-2.1,-0.7,-3.2,.,.,.,.
O=C1S/C(=C\C=C\c2ccco2)C(=O)N1c1ccccc1,1.3,0.0,2.6,-1.9,-10.2,5.2,.,.,.,.
CCCC[C@@H](CNC)NC[C@H](Cc1ccc(O)cc1)NCCc1ccc(OCC)cc1,4.0,-7.5,0.8,66.9*,-3.3,-4.5,-3.0,-3.3,-6.2,70.2*
NC(=O)SCC(=O)Nc1ccccc1C(=O)O,-3.8,-1.1,-0.5,12.6*,-18.5,-7.5,0.8,50.2*,-4.7,30.7*
O=C(C1=C[C@@H](c2ccccc2)C[C@@H](OCCCCO)O1)N1CCOCC1,-5.7,-4.0,2.9,0.6,6.5,-4.8,.,.,.,.
O=C(NCCN1CCOCC1)C1CCN(Cc2ccccc2O)CC1,-0.2,4.0,-2.9,-2.7,-10.4,-2.4,.,.,.,.
COc1ccc(Cc2nnc(NC(=O)C3CCCO3)s2)cc1OC (stereo not drawn),-8.8,-1.7,-1.8,56.0*,-8.9,4.6,-2.2,-0.5,-1.7,6.3
O=c1cc(CN2CCN(CCO)CC2)c2cc3c(cc2o1)CCC3,-6.3,-0.7,-2.6,16.5*,-17.3,-3.5,-2.7,0.3,-6.5,32.6*
Cc1ccc(S(=O)(=O)N2CCCCC2CCNC(=O)C(=O)NCC2CCCO2)cc1 (stereo not drawn),-4.1,-0.9,.,.,-8.7,-4.0,.,.,.,.
CCOc1ccccc1C(=O)NC1CCN(Cc2ccccc2)CC1,-2.2,0.9,0.0,0.4,-11.3,-7.6,.,.,.,.
COc1cccc(OCC(O)CN2CCC(CN3C(=O)c4cccc5cccc(c45)C3=O)CC2)c1 (stereo not drawn),-21.5,-5.2,-0.9,14.1*,-4.5,-15.1,-4.0,-0.9,-4.3,22.1*
c1ccc2nc(-c3ccc(-n4ccnc4)cc3)ccc2c1,-9.9,-2.3,-1.9,37.7*,-2.3,-2.9,-4.8,-11.1,-5.5,46.8*
COc1cc(CNCCc2ccccc2)cc(Cl)c1OCc1ccccc1,4.2,-6.2,-0.5,-1.9,-13.9,2.4,.,.,.,.
COc1ccc(CCNC(=O)c2cc3c(=O)n4ccccc4nc3n(CCN3CCOCC3)c2=N)cc1,-5.3,-0.9,-2.3,3.3,-8.5,-1.8,.,.,.,.
CC(C)c1nc2oc3c(=O)[nH]cnc3c2c2c1CCC2,5.8,-1.1,1.3,-0.6,9.9,22.0,.,.,.,.
SMILES,ATG4B inhibitor,beta cell repl,IMP-1 inh-1,VIM-2 inhibitor,PvdQ inh,HKDC1 inhibitor,IMP-1 inh-2,VIM-2 FRET inh,TEM-1 inh,VIM-2 inh conf
COc1ccc(-c2nc3ccccc3c(=O)n2N)cc1,9.1,0.6,-5.0,-4.4,-0.3,-4.0,.,.,.,.
Cc1ccccc1C(=O)NC(=S)Nc1ccccc1N1CCCC1,18.6,-5.4,-4.2,15.1*,-2.4,-2.8,-3.0,9.0,-7.6,4.8
O=C1c2cccc3c(N4CCCCC4)ccc(c23)C(=O)N1CCO,-13.2,1.1,0.7,12.8*,0.6,18.9,0.1,2.3,-4.8,25.3*
Cc1ccc(-c2nn3c(C)nnc3c3ccccc23)cc1S(=O)(=O)N(C)CCO,3.9,0.5,-3.4,21.0*,-13.7,-1.0,-4.9,1.5,-6.2,32.4*
Cc1c(OCC(=O)NCCCN2CCOCC2)ccc2c3c(c(=O)oc12)CCCC3,-4.1,2.3,-2.0,12.5*,-5.3,-2.6,-2.8,-5.7,-8.2,21.7*
C[C@@H]1CN([C@H](C)CO)C(=O)c2cc(NS(=O)(=O)c3ccc(F)cc3)ccc2O[C@@H]1CN(C)Cc1ccc(Cl)c(Cl)c1,.,-5.1,.,.,7.6,-1.5,.,.,.,.
CC1CC(C)CN(CCCNS(=O)(=O)c2ccc3c(c2)CCN3C(=O)C2CC2)C1 (stereo not drawn),1.8,1.3,-4.0,12.3*,-23.2,-6.8,-2.9,-0.9,-6.2,8.9*
CCN(C(=O)CSc1ncnc2sc(C)c(C)c12)C1CCS(=O)(=O)C1 (stereo not drawn),1.6,0.7,-1.1,3.1,-2.8,5.0,.,.,.,.
Cc1c(OC(C)C(=O)NCCCN2CCOCC2)ccc2c3c(c(=O)oc12)CCC3 (stereo not drawn),-2.0,-1.2,-2.5,24.1*,-0.5,-0.9,-3.2,-0.7,-9.6,32.6*
Cc1c(OC(C(=O)O)c2ccccc2)ccc2c1oc(=O)c1ccccc12 (stereo not drawn),-3.1,-2.4,-2.3,3.1,-8.0,-3.0,.,.,.,.
